ChEMBL document CHEMBL4138150, “Quinoline derivatives bearing pyrazole moiety: Synthesis and biological evaluation as possible antibacterial and antifungal agents” (2018)
≈ marks a conversion by molar mass, not a printed value.

Assays:
Format in all cases: functional
[1] = tested on: Staphylococcus aureus; test: Antimicrobial activity against Staphylococcus aureus RCMB 010027 assessed as diameter of zone inhibition at 5 mg/ml after 24 hrs by agar well diffusion assay; settings: RCMB 010027, 24 h, read-out: DIZ
How it was run: (§1)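 Agar well diffusion: 100 µL of 1 x10^8 CFU/mL bacteria was spread on nutrient agar. 10 mm wells received 100 µL of compound at 5 mg/mL in DMSO, or ampicillin or gentamycin standards at 1 mg/mL. DMSO served as negative control. Plates were incubated 24 h at 37 °C. Inhibition zone diameter (mm) was measured as the mean of triplicates.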

[2] = tested on: Staphylococcus epidermidis; test: Antimicrobial activity against Staphylococcus epidermidis RCMB 010024 assessed as diameter of zone inhibition at 5 mg/ml after 24 hrs by agar well diffusion assay; settings: RCMB 010024, 24 h, read-out: DIZ; how it was run: as §1
[3] = tested on: Bacillus subtilis; test: Antimicrobial activity against Bacillus subtilis RCMB 010063 assessed as diameter of zone inhibition at 5 mg/ml after 24 hrs by agar well diffusion assay; settings: RCMB 010063, 24 h, read-out: DIZ; how it was run: as §1
[4] = tested on: Proteus vulgaris; test: Antimicrobial activity against Proteus vulgaris RCMB 010085 assessed as diameter of zone inhibition at 5 mg/ml after 24 hrs by agar well diffusion assay; settings: RCMB 010085, 24 h, read-out: DIZ; how it was run: as §1
[5] = tested on: Klebsiella pneumoniae; test: Antimicrobial activity against Klebsiella pneumoniae RCMB 010093 assessed as diameter of zone inhibition at 5 mg/ml after 24 hrs by agar well diffusion assay; settings: RCMB 010093, 24 h, read-out: DIZ; how it was run: as §1
[6] = tested on: Shigella flexneri; test: Antimicrobial activity against Shigella flexneri RCMB 0100542 assessed as diameter of zone inhibition at 5 mg/ml after 24 hrs by agar well diffusion assay; settings: RCMB 0100542, 24 h, read-out: DIZ; how it was run: as §1
[7] = tested on: Aspergillus fumigatus; test: Antimicrobial activity against Aspergillus fumigatus RCMB 02564 assessed as diameter of zone inhibition at 5 mg/ml after 72 hrs by agar well diffusion assay; settings: RCMB 02564, 72 h, read-out: DIZ
How it was run: (§2)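 Fungi (1 x10^6 CFU/mL, 100 µL) were spread on Sabouraud dextrose agar. 10 mm wells were loaded with 100 µL of test solution at 5 mg/mL in DMSO, or amphotericin B standard at 1 mg/mL. A DMSO negative control was included. Plates were incubated 72 h at 28 °C. Inhibition zone diameter (mm) was recorded as the average of triplicate runs.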

[8] = tested on: Aspergillus clavatus; test: Antimicrobial activity against Aspergillus clavatus RCMB 02593 assessed as diameter of zone inhibition at 5 mg/ml after 72 hrs by agar well diffusion assay; settings: RCMB 02593, 72 h, read-out: DIZ; how it was run: as §2
[9] = tested on: Candida albicans; test: Antimicrobial activity against Candida albicans RCMB 05035 assessed as diameter of zone inhibition at 5 mg/ml after 72 hrs by agar well diffusion assay; settings: RCMB 05035, 72 h, read-out: DIZ; how it was run: as §2
[10] = tested on: Staphylococcus aureus; test: Antimicrobial activity against Staphylococcus aureus RCMB 010027 after overnight incubation by macro-tube dilution technique
How it was run: (§3)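 Macro-tube twofold dilution following NCCLS guidance, run in nutrient broth. The first tube held 10 mg compound in 2.0 mL DMSO and was serially halved 1:1 into 1.0 mL broth through tube 14; tube 15 was the control. The inoculum was suspended to turbidity in 5.0 mL broth, 0.2 mL was diluted into 40 mL, and 1.0 mL was added per tube. Tubes were incubated overnight at 37 °C. MIC was the lowest concentration with no growth.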

[11] = tested on: Staphylococcus epidermidis; test: Antimicrobial activity against Staphylococcus epidermidis RCMB 010024 after overnight incubation by macro-tube dilution technique; how it was run: as §3
[12] = tested on: Bacillus subtilis; test: Antimicrobial activity against Bacillus subtilis RCMB 010063 after overnight incubation by macro-tube dilution technique; how it was run: as §3
[13] = tested on: Proteus vulgaris; test: Antimicrobial activity against Proteus vulgaris RCMB 010085 after overnight incubation by macro-tube dilution technique; how it was run: as §3
[14] = tested on: Klebsiella pneumoniae; test: Antimicrobial activity against Klebsiella pneumoniae RCMB 010093 after overnight incubation by macro-tube dilution technique; how it was run: as §3
[15] = tested on: Shigella flexneri; test: Antimicrobial activity against Shigella flexneri RCMB 0100542 after overnight incubation by macro-tube dilution technique; how it was run: as §3
[16] = tested on: Aspergillus fumigatus; test: Antimicrobial activity against Aspergillus fumigatus RCMB 02564 after 72 hrs by macro-tube dilution technique; settings: RCMB 02564, 72 h
How it was run: (§4)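 Twofold macro-tube dilution following NCCLS guidance, run in malt extract broth. 10 mg compound in 2.0 mL DMSO in tube 1 was serially diluted 1:1 through tube 14 into 1.0 mL broth; tube 15 was the control. Culture was suspended to turbidity in 5.0 mL broth, 0.2 mL was diluted into 40 mL, and 1.0 mL was added per tube. Incubation was 72 h at 30 °C. MIC was the lowest concentration with no growth.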

[17] = tested on: Aspergillus clavatus; test: Antimicrobial activity against Aspergillus clavatus RCMB 02593 after 72 hrs by macro-tube dilution technique; settings: RCMB 02593, 72 h; how it was run: as §4
[18] = tested on: Candida albicans; test: Antimicrobial activity against Candida albicans RCMB 05035 after 72 hrs by macro-tube dilution technique; settings: RCMB 05035, 72 h; how it was run: as §4

Row | Compound | zone of inhibition at 5000 µg/mL [1] [mm] | zone of inhibition at 5000 µg/mL [2] [mm] | zone of inhibition at 5000 µg/mL [3] [mm] | zone of inhibition at 5000 µg/mL [4] [mm] | zone of inhibition at 5000 µg/mL [5] [mm] | zone of inhibition at 5000 µg/mL [6] [mm] | zone of inhibition at 5000 µg/mL [7] [mm] | zone of inhibition at 5000 µg/mL [8] [mm] | zone of inhibition at 5000 µg/mL [9] [mm] | MIC [10] [µg/mL] | MIC [11] [µg/mL] | MIC [12] [µg/mL] | MIC [13] [µg/mL] | MIC [14] [µg/mL] | MIC [15] [µg/mL] | MIC [16] [µg/mL] | MIC [17] [µg/mL] | MIC [18] [µg/mL]
1 | Clc1ccc(-c2nn(-c3ccccc3)cc2/C=N/Nc2ccc3ccccc3n2)cc1 | 24.5 | 25.7 | 27.6 | 21.4 | 22.9 | 21.8 | 21.5 | 19.8 | 24.9 | 0.97 (≈ 2.29 µM) | 3.9 (≈ 9.2 µM) | 0.97 (≈ 2.29 µM) | 3.9 (≈ 9.2 µM) | 3.9 (≈ 9.2 µM) | 3.9 (≈ 9.2 µM) | 15.6 (≈ 36.9 µM) | 7.81 (≈ 18.4 µM) | 3.9 (≈ 9.2 µM)
2 | COc1ccc(C2CC(c3ccc(Oc4ccc5ccccc5n4)cc3)=NN2)cc1 (centres undefined) | 13.1 | 14.6 | 13.7 | 14.3 | 16.2 | 14.3 | 13.5 | 14.2 | 12.1 | – | – | – | – | – | – | – | – | –
3 | CSc1nn(-c2ccc3ccccc3n2)c(N)c1C#N | 18.9 | 16.2 | 19.8 | 12.3 | 15.3 | 16.2 | 15.7 | 15.9 | 16.8 | – | – | – | – | – | – | – | – | –
4 | COc1ccc(C2=NN(c3ccccc3)C(c3ccc(Oc4ccc5ccccc5n4)cc3)C2)cc1 (centres undefined) | 12.1 | 13.1 | 0 | 13.5 | 15.9 | 14.4 | 16.2 | 14.5 | 11.6 | – | – | – | – | – | – | – | – | –
5 | N#Cc1c(-c2cccc(Cl)c2)nn(-c2ccc3ccccc3n2)c1N | 10.3 | 11.6 | 13.3 | 0 | 0 | 0 | 12.3 | 13.2 | 15.2 | – | – | – | – | – | – | – | – | –
6 | Cc1nn(-c2ccc3ccccc3n2)c(N)c1C#N | 19.2 | 20.6 | 20.9 | 11.6 | 15.7 | 15.9 | 16.8 | 18.3 | 20.4 | 3.9 (≈ 15.6 µM) | 0.98 (≈ 3.93 µM) | 0.98 (≈ 3.93 µM) | 500 (≈ 2010 µM) | 31.2 (≈ 125 µM) | 31.2 (≈ 125 µM) | 15.6 (≈ 62.7 µM) | 7.8 (≈ 31.3 µM) | 1.95 (≈ 7.82 µM)
7 | COc1ccc(C2=NNC(c3ccc(Oc4ccc5ccccc5n4)cc3)C2)cc1 (centres undefined) | 16.2 | 18.6 | 19.4 | 16.2 | 0 | 15.4 | 15.6 | 12.8 | 11.6 | – | – | – | – | – | – | – | – | –
8 | Cc1ccc(-c2nn(-c3ccccc3)cc2/C=N/Nc2ccc3ccccc3n2)cc1 | 20.3 | 20.7 | 22.4 | 16.2 | 17.6 | 18.3 | 20.5 | 18.3 | 22.1 | 1.95 (≈ 4.83 µM) | 0.98 (≈ 2.43 µM) | 0.49 (≈ 1.21 µM) | 31.2 (≈ 77.4 µM) | 7.81 (≈ 19.4 µM) | 7.81 (≈ 19.4 µM) | 0.98 (≈ 2.43 µM) | 7.81 (≈ 19.4 µM) | 0.49 (≈ 1.21 µM)
9 | CCOC(=O)c1c(SC)nn(-c2ccc3ccccc3n2)c1N | 15.8 | 17.8 | 19.8 | 0 | 0 | 0 | 18.7 | 19.3 | 20.3 | – | – | – | – | – | – | 7.81 (≈ 23.8 µM) | 7.81 (≈ 23.8 µM) | 1.95 (≈ 5.94 µM)
10 | Clc1ccccc1C1CC(c2ccc(Oc3ccc4ccccc4n3)cc2)=NN1c1ccccc1 (centres undefined) | 14.8 | 0 | 16.4 | 12.4 | 13.3 | 0 | 12.3 | 0 | 9.3 | – | – | – | – | – | – | – | – | –
11 | COc1ccc(C(=O)/C=C/c2ccc(Oc3ccc4ccccc4n3)cc2)cc1 | 8.7 | 10.6 | 0 | 0 | 7.2 | 0 | 10.7 | 11.5 | 0 | – | – | – | – | – | – | – | – | –
